Wee1 degr inh = blocks degradation of human Wee1 kinase; HeLa Luc-Wee1K328M stability, luciferase luminescence; 100% = proteasome inhibitor MG132 effect; reporter increase, % at 5 µM; actives 1.2% (n = 220,000);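 active = activation above the mean of all tested compounds plus 3 SD, set per screening run, cut at about 8.8% in these data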;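 note: cells exposed to compound for 20 h before luminescence read; 0% = DMSO alone and 100% = MG132 at 30 µM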
RBBP9 inh = human RBBP9 hydrolase inhibition. O75884. recombinant RBBP9, FP-Rh probe fluorescence polarization. inhibition, % at 7.94 µM. actives 0.2% (n = 220,000). AID 1515;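 active = inhibition above the campaign mean of all tested compounds plus 3 SD, cut at about 14% in these data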;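 note: plate controls were DMSO wells with RBBP9 for no effect and wells lacking RBBP9 protein for full effect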
Target sequence (O75884 whole entry, looked up): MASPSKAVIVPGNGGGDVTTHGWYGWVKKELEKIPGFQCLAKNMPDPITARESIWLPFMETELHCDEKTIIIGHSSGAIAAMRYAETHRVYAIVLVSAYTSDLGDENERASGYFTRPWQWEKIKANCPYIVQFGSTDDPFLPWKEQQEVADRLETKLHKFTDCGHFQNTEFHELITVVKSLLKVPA
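Test system: recombinant human RBBP9; Timing: 30 min then 45 min, 25 °C; Detection: fluorescence polarization; Control set: RBBP9 with DMSO as uninhibited control, no-protein wells as full inhibition; Compound dosing: one concentration, 7.94 µM nominal, 0.794% DMSO; Probe or stimulus: FP-Rh activity-based probe, 375 nM before mixing.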
zVAD death inh = blocks zVAD induced death of L929 cells | AID 1377 | viability rescue, % at 10 µM | L929 zVAD necroptosis rescue, ATP luminescence, 24 h; with zVAD 60 µM | actives 0.38% (n = 220,000);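 active = activation, scaled between plate controls, above about 75%, limit read from the data; inactive = activation under that limit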;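 note: 0% = zVAD with DMSO and 100% = DMSO alone without zVAD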
p97 ATPase inh = inhibitors of human p97 ATPase. P55072. recombinant p97 ATPase, Kinase-Glo ATP luminescence, 3 h. inhibition, % at 8 µM. actives 0.42% (n = 220,000); in the data active = inhibition above about 15%;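 note: 0% = DMSO vehicle and 100% = wells lacking enzyme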
PfM18AAP inh-1 = blocks P. falciparum M18 aspartyl aminopeptidase; recombinant PfM18AAP, H-Glu-NHMec fluorogenic cleavage; inhibition, % at 7.35 µM; actives 1.2% (n = 290,000); AID 1822;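 active = inhibition above the campaign mean inhibition over all tested compounds plus 3 SD, cut at about 28% in these data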;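 note: 0% = plate median of test compound wells and 100% = 2 mM ZnCl2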
TNF death inh = inhibitors of TNF-alpha induced necroptosis in Jurkat FADD-/- cells; Jurkat FADD-/- TNF necroptosis rescue, ATP luminescence, 24 h; 0 = TNF only, 100 = no-TNF cells; activation (protection from cell death), % at 10 µM; actives 0.068% (n = 220,000); AID 463075;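 active = activation, meaning protection from cell death, of at least 50% relative to plate controls; inactive = activation below 50%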;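 note: necroptosis triggered by 40 ng/mL TNF-alpha added together with compound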
p97 confirm = confirmation of human p97 ATPase inhibitors; shares compounds with p97 ATPase inh; recombinant p97 ATPase, Kinase-Glo ATP luminescence; inhibition, % at 8 µM; actives 44% (n = 760); AID 1517;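 active = percent inhibition of p97 ATPase above a set limit, the primary screen's mean plus 3 SD, cut at about 15% in these data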;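 note: 0% = DMSO wells and 100% = wells lacking p97 protein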
RBBP9 confirm = human RBBP9 inhibition, confirmation | shares compounds with RBBP9 inh | actives 36% (n = 410) | recombinant RBBP9, FP-Rh probe fluorescence polarization | AID 1537 | inhibition, % at 7.94 µM;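 active = inhibition above the hit cutoff derived for the primary screen, cut at about 15% in these data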;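 note: 0% = RBBP9 with DMSO and 100% = wells lacking RBBP9 protein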
PfM18AAP inh-2 = confirmation of Plasmodium falciparum M18 aspartyl aminopeptidase inhibitors | shares compounds with PfM18AAP inh-1 | recombinant PfM18AAP, H-Glu-NHMec fluorogenic cleavage | inhibition, % at 7.35 µM | actives 28% (n = 2,400) | AID 2170;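 active = mean inhibition over replicate wells above the hit cutoff set for the earlier primary screen, cut at about 29% in these data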;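 note: 0% = median of test compound wells and 100% = 2 mM ZnCl2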
CTSL1 counter = counter-screen for PFM18AAP inhibitors: confirmation of human cathepsin L inhibitors. shares compounds with PfM18AAP inh-1. purified cathepsin L1, Z-Leu-Arg-MCA fluorescence. inhibition, % at 5.96 µM. 2,400 tested, under 10 active. AID 2178;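 active = average inhibition across replicates above the hit cutoff set in the earlier primary screen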;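 note: 0% = median of test compound wells and 100% = Z-Phe-Ala-diazomethylketone 1 µM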
Active calls of the source: *; . = not tested or not shown. A selection: hits, their analogues and other compounds. The true share with any hit is near 2.7%.

SMILES	Wee1 degr inh	RBBP9 inh	zVAD death inh	p97 ATPase inh	PfM18AAP inh-1	TNF death inh	p97 confirm	PfM18AAP inh-2	CTSL1 counter	others
NNc1nc(Nc2ccccc2)nc(Nc2ccccc2)n1	0	-19	15	4	11	1	.	.	.
O=C(Nc1ccc(Cl)cc1)Nc1ccccn1	.	.	.	.	1	.	.	.	.
Cc1[nH][nH]c(=O)c1C(c1ccc(-c2ccc(Cl)c(C(=O)O)c2)o1)c1c(C)[nH][nH]c1=O	-1	-11	0	16*	2	-3	35*	.	.
NS(=O)(=O)c1ccc(CCNC(=O)CCCn2c(=O)[nH]c3ccc(Br)cc3c2=O)cc1	6	-6	0	26*	2	1	10	.	.
CC1=NN(c2nc(-c3ccc(Cl)cc3)cs2)C(=O)C1	-1	-11	0	16*	-2	-3	7	.	.
COc1ccc(/C=C/C(=O)N(Cc2cccs2)C2CCS(=O)(=O)C2)cc1 (centres undefined)	-3	-10	0	-2	-16	3	.	.	.
Cc1cc(C)c(C(=O)/C=C/c2cccc3ccccc23)c(=O)[nH]1	0	-14	30	6	-9	-7	.	.	.
O=C(COC(=O)c1ccc2c(c1[N+](=O)[O-])C(=O)c1ccccc1C2=O)NC1CC1	-3	-2	0	23*	10	1	29*	.	.
CCC(=O)NCCc1nc2cc(NC(=O)c3ccco3)ccc2n1C	.	.	.	.	9	.	.	.	.
O=S(=O)(c1ccc(NC(=S)N/N=C/c2ccc(O)c(O)c2)cc1)N1CCOCC1	-1	-12	4	19*	57*	-1	21*	34*	-1
COc1cc(NC(=O)[C@@H](NC(=O)N2CCn3c2nc2ccccc23)C(C)C)cc(OC)c1	.	.	.	.	-7	.	.	.	.
CSc1nc(N(CCO)CCO)c2sc3nc(-c4ccco4)c4c(c3c2n1)CCC4	-1	-1	2	20*	4	-5	15	.	.
COC(=O)c1ccccc1OCCN1CCCCCC1	4	2	-1	-1	-5	-1	.	.	.
COc1cc2c(cc1OC)CN(C(=O)CSc1nc3[nH]ncc3c(=O)n1-c1ccccc1)CC2	-1	-4	0	20*	31*	3	12	.	.
O=C(O)c1cc(-c2c[nH]c3ccccc23)nc2cc3ccccc3cc12	5	4	1	27*	0	0	27*	.	.
CCN1C(=O)N(CC)c2cccc3cccc1c23	.	.	.	.	9	.	.	.	.
O=C1c2ccc([N+](=O)[O-])cc2NC(c2ccco2)N1/N=C/c1ccco1 (centres undefined)	-3	5	-1	16*	40*	-3	8	-10	0
Cc1ccc(NC(=S)Nc2cccc3cnccc23)cc1C	1	7	1	24*	7	-1	3	.	.
O=C(O[C@@H]1OC2COC(=O)c3cc(O)c(O)c(O)c3-c3c(cc(O)c(O)c3O)C(=O)O[C@@H]([C@H]1O)[C@@H]2O)c1cc(O)c(O)c(O)c1	9.7*	19*	2	38*	62*	-1	60*	45*	-2	RBBP9 confirm=32*
O=c1[nH][nH]cc1C=NCc1cccc(C(F)(F)F)c1	0	2	1	5	-5	0	.	.	.
COc1ccc(N(CC2CO2)S(=O)(=O)c2ccc(C)cc2)cc1 (centres undefined)	.	.	.	.	4	.	.	.	.

Source: PubChem
